MC4R antagonist = human MC4R antagonism in cAMP assay | P32245 | inhibition, % at 6.5 µM | AID 540295 | MC4R-expressing cells, MTII-stimulated cAMP, LANCE TR-FRET | 360,000 tested, 0.48% active;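 active = inhibition above its plate's cutoff, the mean of tested wells on that plate plus 3 SD, cut at about 29% in these data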;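 note: 0% = Melanotan II alone and 100% = Melanotan II plus saturating MCL0020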
Target sequence (P32245 whole entry, looked up): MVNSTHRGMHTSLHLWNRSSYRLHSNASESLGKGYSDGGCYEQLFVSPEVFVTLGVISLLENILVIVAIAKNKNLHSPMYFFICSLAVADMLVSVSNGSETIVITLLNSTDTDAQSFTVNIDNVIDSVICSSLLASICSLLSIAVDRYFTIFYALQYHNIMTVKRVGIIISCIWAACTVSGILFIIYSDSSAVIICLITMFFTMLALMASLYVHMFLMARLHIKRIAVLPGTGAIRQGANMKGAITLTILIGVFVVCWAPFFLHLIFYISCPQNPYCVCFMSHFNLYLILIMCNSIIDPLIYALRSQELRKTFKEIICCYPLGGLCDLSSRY
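Assay system: human MC4R-expressing U2OS cells; reagent: Melanotan II stimulation of cells; dosing: 6.5 µM single dose; timing: compound 30 min, challenge 1 h, detection 1 h; signal: TR-FRET cAMP assay; replicates: one well per compound, no replicates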
B2AR ag = activates human beta-2 adrenergic receptor causing internalization; P07550; Am2.2-beta2AR cells, FAP receptor internalization, flow cytometry; response, % (concentration not given with the values); 340,000 tested, 0.43% active;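 active = response above a set limit, near 3 SD of response in nonfluorescent compounds, cut at about 42% in these data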
Target sequence (P07550 whole entry, looked up): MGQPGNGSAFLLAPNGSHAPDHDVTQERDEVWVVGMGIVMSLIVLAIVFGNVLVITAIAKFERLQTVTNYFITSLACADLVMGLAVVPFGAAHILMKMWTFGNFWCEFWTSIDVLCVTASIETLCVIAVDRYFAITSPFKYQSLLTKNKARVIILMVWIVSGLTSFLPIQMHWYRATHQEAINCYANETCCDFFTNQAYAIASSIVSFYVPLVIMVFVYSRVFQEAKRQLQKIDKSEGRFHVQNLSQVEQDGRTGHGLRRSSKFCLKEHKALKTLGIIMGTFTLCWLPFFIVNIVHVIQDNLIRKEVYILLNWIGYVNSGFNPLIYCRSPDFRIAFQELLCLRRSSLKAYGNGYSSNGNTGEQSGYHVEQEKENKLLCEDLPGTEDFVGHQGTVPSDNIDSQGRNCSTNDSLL
MC4R ag barr = agonists of human melanocortin 4 receptor (MC4R) beta-arrestin; P32245; U2OS MC4R beta-arrestin complementation, luminescence; percent of melanotan II response, DMSO zero; AID 540308; 360,000 tested, 0.98% active; activation, % at 8.9 µM;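 active = activation above a per-plate cutoff, the mean activation of sample wells on that plate plus 3 SD, cut at about 8% in these data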
ABHD5 PLIN5 PPI = inhibitors of human ABHD5-perilipin-5 interaction. Q00G26+Q8WTS1. Split G. princeps luciferase complementation, luminescence, 4 h. 360,000 tested, 0.78% active. inhibition, % at 4 µM;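 active = inhibition above the mean inhibition across every tested compound plus 3 SD, cut at about 22% in these data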;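 note: 0% = DMSO only wells and the 100% control is not disclosed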
PfG6PD inh = PfG6PD (Plasmodium falciparum) enzyme inhibition | PfGluPho enzyme, NADPH resazurin-diaphorase fluorescence | inhibition, % at 20 µM | 350,000 tested, 0.78% active;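 active = inhibition reaching at least a set limit at 20 µM in the primary screen, cut at about 59% in these data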;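 note: 0% = DMSO wells with substrate and 100% = DMSO wells lacking glucose-6-phosphate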
PfGluPho conf = PfG6PD inhibition, single-dose confirmed; AID 504753; 2,400 tested, 34% active; inhibition, % at 20 µM; recombinant PfGluPho, NADPH-diaphorase-resazurin fluorescence; shares compounds with PfG6PD inh;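 active = inhibition of at least 50% at 20 µM in any single replicate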;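 note: 0% = DMSO with substrate and 100% = DMSO lacking glucose-6-phosphate substrate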
Diaph ctr 10uM = inhibits diaphorase or oxidizes, flagging false PfG6PD hits; shares compounds with PfG6PD inh; diaphorase-coupled resazurin reduction, fluorescence, NADPH 10 uM; inhibition, % at 20 µM; 820 tested, 39% active; AID 504862;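 active = average inhibition reaching 50% or more with the compound at 20 µM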;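 note: resorufin red fluorescence formed as diaphorase reduces resazurin using NADPH; 0% = DMSO with enzyme and 100% = DMSO without enzyme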
Diaph ctr 30uM = inhibits diaphorase or oxidizes, flagging false PfG6PD hits; shares compounds with PfG6PD inh; Diaphorase/resazurin coupled assay, resorufin fluorescence, 30 uM NADPH; inhibition, % at 20 µM; 820 tested, 29% active;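 active = inhibition averaging 50% or more, tested at 20 µM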;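 note: 0% = DMSO with enzyme and 100% = DMSO wells lacking diaphorase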
* hit, by the source's call; nt = no result given. Rows were chosen to be rich in hits. Some 3% of all compounds tested hit in one or more screens of this group.

SMILES | MC4R antagonist | B2AR ag | MC4R ag barr | ABHD5 PLIN5 PPI | PfG6PD inh | PfGluPho conf | others
C/C(=N\Nc1nc2ccccc2[nH]1)c1ccc(Cl)s1 | 15.3 | -2.0 | 2.6 | 4.6 | 76.6* | 15.0
CC1(OC(=O)CCc2ccccc2)C(=O)C=C2C=C(c3ccc(C#N)cc3)N(C3CC3)C=C2C1=O (centres undefined) | 15.6 | 5.8 | -0.5 | -17.4 | 83.2* | 48.6
c1ccc2[nH]c(CCCc3nc4ccccc4[nH]3)nc2c1 | 9.4 | -6.5 | 2.0 | 0.3 | -18.1 | nt
Cc1ccc2nc(-c3cccc(N)c3)[nH]c2c1 | 1.9 | 11.6 | -1.7 | -6.4 | 61.9* | 29.1
COC(=O)c1sc(=S)n(-c2cc(F)ccc2F)c1N | -7.7 | 1.9 | -0.3 | 3.3 | 59.5* | 21.1
COc1ccc2c(c1)Cc1c-2cc(Br)c(N)c1Br | 1.1 | nt | -0.6 | -0.9 | -2.7 | nt
CCc1ccc(NS(=O)(=O)c2ccc(C)c(C(=O)N3CCOCC3)c2)cc1 | 12.2 | 21.1 | -0.9 | -5.4 | -4.5 | nt
CSc1cnn(Cc2ccccc2)c(=O)c1SCc1ccccc1 | 1.8 | 1.7 | -1.0 | -1.7 | 65.5* | -6.4
Cc1ccc(S(=O)(=O)/C=C/c2ccccc2)cc1 | 5.4 | -8.3 | -1.2 | 2.7 | -6.3 | nt
CC(/C=C/c1ccccc1F)=N\NC(=O)c1ccccc1 | -1.3 | 2.6 | -2.2 | 6.1 | 10.1 | nt
O=C(CSc1ccccc1Cl)NC1CCCc2ccccc21 (centres undefined) | 3.9 | 14.2 | -0.8 | 5.3 | -0.7 | nt
Cc1ccccc1CCN(C(=O)c1csnn1)C(C(=O)NC1CCCC1)c1ccco1 (centres undefined) | 2.9 | 6.8 | -0.9 | 7.3 | 3.1 | nt
CC1=CC(=NOS(=O)(=O)c2ccc(C)cc2)CC(C)(C)C1 | nt | nt | nt | -27.3 | nt | nt
COc1ccc(N(C(=O)c2cnccn2)C(C(=O)NC2CCCCC2)c2ccc(O)cc2)cc1 (centres undefined) | -1.4 | -5.0 | -3.8 | -0.8 | -1.5 | nt
CCCCn1c(SCC(=O)NC2CC2)nc2cc(C(=O)OC)ccc2c1=O | 7.2 | nt | -0.5 | 5.5 | 18.3 | nt
CCOc1ccccc1C(=O)Nc1cc(Cl)ccc1O | -2.0 | 6.6 | -1.2 | 7.0 | 67.0* | -9.0
CC(=O)C1=C(O)C(=O)N(c2ccc(Br)cc2)C1c1cccc([N+](=O)[O-])c1 (centres undefined) | -4.3 | -8.0 | -0.7 | 0.2 | -14.3 | nt
O=C(c1ccco1)N1CC2(CC(c3ccc(Cl)cc3)=NO2)CN1Cc1ccc(Br)cc1 (centres undefined) | 3.9 | nt | 0.9 | -1.5 | 22.2 | nt
CSc1nnnn1-c1c(C)cccc1C | -1.1 | 4.1 | -1.1 | -0.1 | 2.8 | nt
NS(=O)(=O)Oc1ccccc1 | -5.8 | 10.1 | -0.8 | -8.3 | -2.0 | nt
COCCN1C=C2C(=O)C(C)(OC(=O)CCc3ccccc3)C(=O)C=C2C=C1c1ccc(C#N)cc1 (centres undefined) | -7.8 | -16.8 | -2.1 | -18.3 | 62.1* | 22.1
Cc1ccccc1-n1c(-c2ccc3ccccc3n2)n[nH]c1=S | 8.4 | 3.6 | -1.4 | -20.9 | 68.8* | 56.4* | Diaph ctr 10uM=15.4;Diaph ctr 30uM=17.4
CC(C)c1cc(C(=O)NNC(=S)NCc2ccco2)c(O)c(C(C)C)c1 | 15.1 | 3.9 | 7.0 | -13.1 | -23.7 | nt
S=C(NNC(=S)Nc1ccccc1)Nc1ccccc1 | -6.9 | -6.5 | 1.4 | -13.4 | 8.5 | nt
Cc1ccnn1CCC(=O)N1CCCC(CCC(=O)N2CCN(c3ccccn3)CC2)C1 (centres undefined) | -5.8 | -5.3 | -4.3 | 5.2 | -5.1 | nt
SMILES | MC4R antagonist | B2AR ag | MC4R ag barr | ABHD5 PLIN5 PPI | PfG6PD inh | PfGluPho conf | others
CC(C)c1cc(C(=O)OCC(=O)N2CCN(C(=O)c3ccco3)CC2)c(O)c(C(C)C)c1 | -4.2 | -5.0 | -2.2 | -5.7 | 6.3 | nt
CCOc1ccc(Nc2nc3cc(S(=O)(=O)N(CC)CC)ccc3o2)cc1 | 0.7 | 7.3 | 1.3 | -5.8 | 62.5* | 17.5
O=C(O)/C=C1\NC(=O)c2ccccc21 | 4.4 | 12.0 | -1.3 | -2.0 | -0.9 | nt
COc1cccc(-c2nnc3sc(-c4ccccc4)nn23)c1 | 3.7 | -19.0 | 1.2 | 0.6 | -2.7 | nt
Cc1[nH]c2ccc(C(=O)OCC(=O)Nc3cccc(S(N)(=O)=O)c3)cc2c1C | 8.9 | 6.3 | -0.8 | 0.2 | 3.2 | nt
S=C(NNC(=S)Nc1ccc(Cl)cc1)NNc1ccccc1 | 0.0 | nt | -0.6 | -20.3 | 72.9* | 25.5
COc1ccc(C(C)(C)C)cc1NC(=O)COC(=O)CN1C(=O)NC2(CCCCC2C)C1=O (centres undefined) | 7.6 | -4.5 | -0.4 | 0.7 | 16.0 | nt
COc1ccc(C2=NOC3(CC(=O)N(c4ccc(F)cc4)C3=O)C2)c(OC)c1 (centres undefined) | -3.2 | 4.7 | -0.5 | -2.6 | -3.9 | nt
CCOC(=O)c1c(NC(=O)OC)sc(C(=O)N(C)C)c1C | 3.3 | 3.4 | 0.1 | 0.3 | 18.2 | nt
Cn1c(SCC(=O)N2CC(=O)Nc3ccccc32)nnc1C(F)(F)F | 9.8 | 5.1 | -0.7 | 4.3 | -12.4 | nt
O=C(NCCc1ccccc1)c1ccc2nc(-c3ccco3)c(-c3ccco3)nc2c1 | -5.0 | 13.4 | -1.5 | 29.1* | 59.6* | 29.8
O=C(NNC(=O)C1CCC1)c1cccc(Cl)c1 | 2.1 | -0.3 | 1.1 | 7.0 | -8.2 | nt
CC1(OC(=O)C2CCCC2)C(=O)C=C2C=C(c3ccsc3)N(C(CO)CO)C=C2C1=O (centres undefined) | 1.6 | -10.7 | 0.1 | -18.7 | 66.3* | 7.1
CC1COCC(C)N1C1=C(Cl)C(=O)c2ccccc2C1=O (centres undefined) | -7.8 | 81.0* | -1.1 | -49.2 | 75.2* | 64.0* | Diaph ctr 10uM=27.6;Diaph ctr 30uM=23.8
S=c1cnc2ccccc2[nH]1 | 10.0 | -10.2 | -1.0 | -5.5 | 64.0* | 3.9
CCCCN(CCCC)C(=O)c1sc2nc(N3CCOCC3)c3c(c2c1N)CCCC3 | 3.6 | 6.1 | 1.6 | -4.7 | 70.9* | -5.8
COc1ccc2[nH]cc(CCNC(=O)c3ccc4ccccc4n3)c2c1 | 0.6 | 0.1 | 0.5 | -0.4 | 62.3* | 40.3
CC(C)CN1C=C2C(=O)C(C)(OC(=O)C3CCCC3)C(=O)C=C2C=C1c1ccsc1 (centres undefined) | 1.1 | -0.6 | -1.4 | -18.5 | 44.2 | nt
CCCc1nn(C)c(C(=O)Nc2cccc(CC)c2)c1Cl | 5.7 | 0.8 | 6.0 | -1.4 | 3.9 | nt
Cc1ccc(CSCC(=O)N/N=C/c2sccc2C)cc1 | -3.2 | -3.3 | -2.3 | -11.2 | 77.8* | 51.8* | Diaph ctr 10uM=63.1*;Diaph ctr 30uM=53.5*
